Source: ChEMBL document CHEMBL1129733, “Aminoacetyl moiety as a potential surrogate for diacylhydrazine group of SC-51089, a potent PGE2 antagonist, and its analogs” (J Med Chem, 1996)

Assays:
[1] = molecular target: Prostaglandin E2 receptor EP1 (Cavia porcellus); assay: PGE-2 (EP1 subtype) antagonistic activity as PGE2-stimulated guinea pig ileum muscle strip assay; details: read-out: pA2 (converted)
[2] = species: Mus musculus; assay: Antinociceptive activity in mouse by using phenylbenzoquinone writing assay.; assay type: functional
Procedure, shortened: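 Mice given test compound at an initial screening dose of 30 mg/kg. ED50 determined only for compounds producing a response in seven of ten animals, with 95% confidence limits (p < 0.05).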

Row | Compound | Kb [1] [nM] | ED50 [2] [mg/kg]
1 | O=C(CCc1ccncc1)NCC(=O)N1Cc2ccccc2Oc2ccc(Cl)cc21 | 2000 | –
2 | O=C(CCSCc1ccco1)NCC(=O)N1Cc2ccccc2Oc2ccc(Cl)cc21 | 39.8 | –
3 | O=C(NNC(=O)C(F)(F)C(O)c1ccccn1)N1Cc2ccccc2Oc2ccc(Cl)cc21 (stereo not drawn) | 31.6 | 9.1
4 | CCS(=O)(=O)CCC(=O)NNC(=O)N1Cc2ccccc2Oc2ccc(Cl)cc21 | 1580 | 7.4
5 | O=C(CCSCc1ccco1)NNC(=O)N1Cc2ccccc2Oc2ccc(Cl)cc21 | – | 0.9
6 | CCS(=O)(=O)CCC(=O)NCC(=O)N1Cc2ccccc2Oc2ccc(Cl)cc21 | 2000 | –
7 | CCS(=O)(=O)CCC(=O)CNC(=O)N1Cc2ccccc2Oc2ccc(Cl)cc21 | 2510 | –
8 | O=C(CCSCc1ccco1)CNC(=O)N1Cc2ccccc2Oc2ccc(Cl)cc21 | 63.1 | –
9 | O=C(CNC(=O)C(F)(F)C(O)c1ccccn1)N1Cc2ccccc2Oc2ccc(Cl)cc21 (stereo not drawn) | – | 8.1
10 | O=C(CCc1ccncc1)NNC(=O)N1Cc2ccccc2Oc2ccc(Cl)cc21 | 316 | 6.8
